Reference: paper PMC5064183 (Annals of Dermatology, 2016)

Experiments:
[1] = test system: Mushroom tyrosinase (EC 1.14.18.1); test: In vitro mushroom tyrosinase assay; type: biochemical
How it was run: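 Mushroom tyrosinase (EC 1.14.18.1), enzyme stock 1,100 units/ml (0.516 mg/ml) in 0.1 M phosphate buffer, mixed with phosphate buffer, test compound or reference inhibitor, and 5 mM L-dopa solution. Incubated 10 min at 37℃; dopachrome read at 475 nm. % inhibition = (ΔAcontrol−ΔAsample)/ΔAcontrol×100; IC50 = concentration giving 50% inhibition. Triplicate wells; experiments run at least three times; mean±SD, unpaired t-test.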

[2] = test system: B16F10 mouse melanoma cells; test: Melanin content assay in B16F10 cells; type: cell-based; settings: αMSH (10 nM) induced B16F10 melanoma cells (Fig. 6A)
How it was run: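 B16F10 cells grown in DMEM with 10% FBS and 1% penicillin/streptomycin at 37℃, 5% CO2, under αMSH (10 nM) stimulation. Seeded in 12-well plates for 24 h, refed and held 48 h in triplicate cultures, then trypsinised. Washed twice in PBS, lysed in 1 N NaOH/10% DMSO at 80℃ for 1 h; absorbance 405 nm versus untreated cells. Mean±SD; unpaired t-test.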

[3] = test system: Melan-a mouse melanocytes; test: Melanin content assay in Melan-a cells; type: cell-based; settings: αMSH (10 nM) induced Melan-a cells (Fig. 6B)
How it was run: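 Immortal non-tumorigenic mouse melanocytes kept in RPMI 1640 with 10% FBS, 1% penicillin/streptomycin and 200 nM TPA at 37℃, 10% CO2, subcultured every 4th day. Melanin content measured under αMSH (10 nM) stimulation and expressed as % of untreated control alongside MTT viability. Mean±SD; unpaired t-test.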

Compound | dose dependence of mushroom tyrosinase inhibition ([1]; 5, 10, 20, 40, and 80 µM (Fig. 4, 5)) | maximum inhibitory effect of tyrosinase activity ([1]; in vitro tyrosinase screening, as restated in the discussion) | effect on melanin content (in words) [2] | effect on melanin content (in words) [3]
KA-CDPGYIGSR [KA-CR9] | dose-dependent inhibition | 84% | – | –
OC[C@H]1O[C@@H](Oc2ccc(O)cc2)[C@H](O)[C@@H](O)[C@@H]1O [Arbutin, hydroquinone-beta-D-glucopyranoside] | – | – | inhibited melanin content | inhibited melanin content
